Experimental data from ChEMBL document CHEMBL1122426, “Radioiodine-labeled N,N-dimethyl-N'-(2-hydroxy-3-alkyl-5-iodobenzyl)-1,3-propanediamines for brain perfusion imaging” (J Med Chem, 1983).

Legend:
Rattus norvegicus [1] = species: Rattus norvegicus; test: Distribution coefficient at pH 7.4 in rat; assay type: ADME, organism-based
How it was run: (§1)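 Octanol/buffer partition: I-125 labeled diamine mixed with 3 g each of 1-octanol and 0.1 M phosphate buffer at pH 7.0 or 7.4, vortexed 3× 1 min, centrifuged 5 min. Two 0.5 g samples of each layer counted. Value is cpm/g octanol over cpm/g buffer, usually repeated three times.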

Rattus norvegicus [2] = test: Biodistribution of I-125 labeled compound in rat lungs, 2 min after intravenous injection. value expressed in average % dose per organ; assay type: ADME, organism-based, Lung; details: in vivo
Rattus norvegicus [3] = test: Biodistribution of I-125 labeled compound in rat muscle, 1 hr after intravenous injection. value expressed in average % dose per organ; assay type: ADME, organism-based, Muscle tissue; details: in vivo
Rattus norvegicus [4] = test: Biodistribution of I-125 labeled compound in rat blood, 1 hr after intravenous injection. value expressed in average % dose per organ; assay type: ADME, organism-based; details: in vivo
Rattus norvegicus [5] = test: Biodistribution of I-125 labeled compound in rat brain to blood ratio, 2 min after intravenous injection. value expressed in % dose per gram ratio; assay type: ADME, organism-based
How it was run: (§2)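 Rats given I-125 diamine iv; tissue activity at 2 min or 1 h compared with diluted injected-dose aliquots. % dose per gram approximated as % dose per organ divided by mean organ weight (brain 1.65 g; blood 18 g). Ratio taken from the per-gram values.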

Rattus norvegicus [6] = test: Biodistribution of I-125 labeled compound in rat liver, 2 min after intravenous injection. value expressed in average % dose per organ; assay type: ADME, organism-based; details: in vivo
Rattus norvegicus [7] = test: Biodistribution of I-125 labeled compound in rat heart, 2 min after intravenous injection. value expressed in average % dose per organ; assay type: ADME, organism-based; details: in vivo
[8] = The protein binding ability of compound was expressed in Percent free; assay type: ADME; details: read-out: % free
How it was run: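 Binding to pooled human serum was measured by equilibrium dialysis. 0.4 mL serum and 0.4 mL 0.15 M phosphate buffer, pH 7.4, were separated by a membrane, and 0.025 μCi radiolabeled diamine was added on the buffer side. Cells were rotated at 37 °C for 18 h, and aliquots from both sides were weighed and counted. % free = buffer/serum radioactivity concentration ratio × 100. The membrane was also counted.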

Rattus norvegicus [9] = test: Biodistribution of I-125 labeled compound in rat liver, 1 hr after intravenous injection. value expressed in average % dose per organ; assay type: ADME, organism-based; details: in vivo
Rattus norvegicus [10] = test: Biodistribution of I-125 labeled compound in rat lungs, 1 hr after intravenous injection. value expressed in average % dose per organ; assay type: ADME, organism-based, Lung; details: in vivo
Rattus norvegicus [11] = test: Biodistribution of I-125 labeled compound in rat thyroid, 2 min after intravenous injection. value expressed in average % dose per organ; assay type: ADME, organism-based, Thyroid gland; details: in vivo
Rattus norvegicus [12] = test: Biodistribution of I-125 labeled compound in rat brain, 2 min after intravenous injection. value expressed in average % dose per organ; assay type: ADME, organism-based; details: in vivo
Rattus norvegicus [13] = test: Biodistribution of I-125 labeled compound in rat brain, 1 hr after intravenous injection. value expressed in average % dose per organ; assay type: ADME, organism-based; details: in vivo
Rattus norvegicus [14] = test: Biodistribution of I-125 labeled compound in rat thyroid, 1 hr after intravenous injection. value expressed in average % dose per organ; assay type: ADME, organism-based, Thyroid gland; details: in vivo
Rattus norvegicus [15] = test: Biodistribution of I-125 labeled compound in rat muscle, 2 min after intravenous injection. value expressed in average % dose per organ; assay type: ADME, organism-based, Muscle tissue; details: in vivo
Rattus norvegicus [16] = test: Biodistribution of I-125 labeled compound in rat heart, 1 hr after intravenous injection. value expressed in average % dose per organ; assay type: ADME, organism-based; details: in vivo
Rattus norvegicus [17] = species: Rattus norvegicus; test: Distribution coefficient at pH 7.0 in rat; assay type: ADME, organism-based; how it was run: as §1
Rattus norvegicus [18] = test: Biodistribution of I-125 labeled compound in rat blood, 2 min after intravenous injection. value expressed in average % dose per organ; assay type: ADME, organism-based; details: in vivo
Rattus norvegicus [19] = test: Biodistribution of I-125 labeled compound in rat brain to blood ratio, 1 hr after intravenous injection. value expressed in % dose per gram ratio; assay type: ADME, organism-based; how it was run: as §2
Rattus norvegicus [20] = test: Biodistribution of I-125 labeled compound in rat muscle, 2 min after intravenous injection. value expressed in average % dose per organ; value may range from 4.59 to 12.0; assay type: ADME, organism-based, Muscle tissue; details: in vivo
Rattus norvegicus [21] = test: Biodistribution of I-125 labeled compound in rat heart, 1 hr after intravenous injection. value expressed in average % dose per organ; value may range from 1.12 to 1.86; assay type: ADME, organism-based; details: in vivo
Rattus norvegicus [22] = test: Biodistribution of I-125 labeled compound in rat thyroid, 1 hr after intravenous injection. value expressed in average % dose per organ; value may range from 0.16 to 0.26; assay type: ADME, organism-based, Thyroid gland; details: in vivo
Rattus norvegicus [23] = test: Biodistribution of I-125 labeled compound in rat brain, 2 min after intravenous injection. value expressed in average % dose per organ; value may range from 1.45 to 1.89; assay type: ADME, organism-based; details: in vivo
Rattus norvegicus [24] = test: Biodistribution of I-125 labeled compound in rat blood, 1 hr after intravenous injection. value expressed in average % dose per organ; value may range from 0.99 to 1.37; assay type: ADME, organism-based; details: in vivo
Rattus norvegicus [25] = test: Biodistribution of I-125 labeled compound in rat lungs, 2 min after intravenous injection. value expressed in average % dose per organ; value may range from 24.6 to 42.2; assay type: ADME, organism-based, Lung; details: in vivo
Rattus norvegicus [26] = test: Biodistribution of I-125 labeled compound in rat heart, 2 min after intravenous injection. value expressed in average % dose per organ; value may range from 2.20 to 3.07; assay type: ADME, organism-based; details: in vivo
Rattus norvegicus [27] = test: Biodistribution of I-125 labeled compound in rat blood, 2 min after intravenous injection. value expressed in average % dose per organ; value may range from 2.74 to 5.33; assay type: ADME, organism-based; details: in vivo
Rattus norvegicus [28] = test: Biodistribution of I-125 labeled compound in rat liver, 1 hr after intravenous injection. value expressed in average % dose per organ; value may range from 7.32 to 10.1; assay type: ADME, organism-based; details: in vivo
Rattus norvegicus [29] = test: Biodistribution of I-125 labeled compound in rat thyroid, 2 min after intravenous injection. value expressed in average % dose per organ; value may range from 0.15 to 0.25; assay type: ADME, organism-based, Thyroid gland; details: in vivo
Rattus norvegicus [30] = test: Biodistribution of I-125 labeled compound in rat lungs, 1 hr after intravenous injection. value expressed in average % dose per organ; value may range from 11.5 to 26.1; assay type: ADME, organism-based, Lung; details: in vivo
Rattus norvegicus [31] = test: Biodistribution of I-125 labeled compound in rat liver, 2 min after intravenous injection. value expressed in average % dose per organ; value may range from 6.36 to 14.2; assay type: ADME, organism-based; details: in vivo
Rattus norvegicus [32] = test: Biodistribution of I-125 labeled compound in rat brain, 1 hr after intravenous injection. value expressed in average % dose per organ; value may range from 1.51 to 2.17; assay type: ADME, organism-based; details: in vivo
Rattus norvegicus [33] = test: Biodistribution of I-125 labeled compound in rat muscle, 1 hr after intravenous injection. value expressed in average % dose per organ; value may range from 11.3 to 17.1; assay type: ADME, organism-based, Muscle tissue; details: in vivo

## CN(C)CCCNCc1cc(I)cc(C(C)(C)C)c1O
Rattus norvegicus [1]
  Distribution coefficient: 1390
Rattus norvegicus [2]
  Average dose per organ: 28.2%
Rattus norvegicus [3]
  Average dose per organ: 14.1%
Rattus norvegicus [4]
  Average dose per organ: 2.79%
Rattus norvegicus [5]
  Ratio: 4.31%
Rattus norvegicus [6]
  Average dose per organ: 11.7%
Rattus norvegicus [7]
  Average dose per organ: 3.16%
[8]
  fraction unbound: 0.0607
Rattus norvegicus [9]
  Average dose per organ: 7.38%
Rattus norvegicus [10]
  Average dose per organ: 15.4%
Rattus norvegicus [11]
  Average dose per organ: 0.17%
Rattus norvegicus [12]
  Average dose per organ: 1.67%
Rattus norvegicus [13]
  Average dose per organ: 1.67%
Rattus norvegicus [14]
  Average dose per organ: 0.2%
Rattus norvegicus [15]
  Average dose per organ: 6.44%
Rattus norvegicus [16]
  Average dose per organ: 1.33%
Rattus norvegicus [17]
  Distribution coefficient: 522
Rattus norvegicus [18]
  Average dose per organ: 4.16%
Rattus norvegicus [19]
  Ratio: 6.43%

## CCCc1cc(I)cc(CNCCCN(C)C)c1O
Rattus norvegicus [20]
  Average dose per organ: 7.44%
Rattus norvegicus [1]
  Distribution coefficient: 176
Rattus norvegicus [21]
  Average dose per organ: 1.49%
Rattus norvegicus [22]
  Average dose per organ: 0.21%
Rattus norvegicus [23]
  Average dose per organ: 1.71%
Rattus norvegicus [24]
  Average dose per organ: 1.15%
Rattus norvegicus [25]
  Average dose per organ: 33%
Rattus norvegicus [5]
  Ratio: 4.49%
[8]
  fraction unbound: 0.159
Rattus norvegicus [26]
  Average dose per organ: 2.67%
Rattus norvegicus [27]
  Average dose per organ: 4.09%
Rattus norvegicus [28]
  Average dose per organ: 8.01%
Rattus norvegicus [29]
  Average dose per organ: 0.17%
Rattus norvegicus [30]
  Average dose per organ: 16.1%
Rattus norvegicus [31]
  Average dose per organ: 9.54%
Rattus norvegicus [17]
  Distribution coefficient: 44.8
Rattus norvegicus [32]
  Average dose per organ: 1.79%
Rattus norvegicus [33]
  Average dose per organ: 14.6%
Rattus norvegicus [19]
  Ratio: 16.7%
